From PubChem BioAssay AID719 (SRMLSC, 2007) come the findings set out here.

Hit rate of the full screen: of about 85,000 compounds, about 940 (1.1%) were called active.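 How the source made its calls: active means viability at or below 50% in the single dose screen; inactive means viability above 50%.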 What follows is part of a selection rich in actives, with near analogues and random picks from the rest.

A short description of the experiment: antiproliferative effect on LL 47 fibroblasts – human, LL 47 cells, CellTiter-Glo luminescence, primary screen (AID 719).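 Further: compound exposure lasted 72 h before the ATP readout; 100% = median luminescence of untreated cell-only wells.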 The following applies: LL 47 human lung fibroblast viability, ATP luminescence; at 10 µM; stronger effect = lower value. The procedure, abridged:
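Signal: luminescent ATP detection, CellTiter-Glo; assay system: LL 47 human lung fibroblasts; input: 1,150 cells/well; incubation: overnight cell rest, 72 h compound treatment at 37 °C; measure: % viability versus median cells-only luminescence; medium: IMEM growth medium with 15% fetal bovine serum; dosing: compound addition at 0.1% DMSO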
On the technique in general: ATP-based viability assays read luminescence as a measure of living cells.
As to `Cc1ccc(NC(=S)NC(NC(=O)Cc2cccc3ccccc23)C(Cl)(Cl)Cl)cc1` (stereo not given), the viability – broadly, a read-out of living cells in per cent, often relative to untreated cells – was 49.6% (active). Consider `Cc1nc(Nc2ccc3c(c2)OCCO3)c2nnn(Cc3ccccc3Cl)c2n1`, for which the viability is 98.4% (inactive). As to `COC(=O)COc1ccc(S(=O)(=O)Nc2ccc(NC(C)=O)cc2)cc1`, the viability is 104% (inactive). Turning to `O=c1c2ccccc2nc(N/N=C/c2ccccc2)n1O`, the viability is 99.1% (inactive). With `COc1ccc(C(=O)Nc2ccc(F)cc2F)cc1`, the viability is 99.5% (inactive). On to `CCCNC(=O)CN(Cc1ccccc1F)S(=O)(=O)c1ccc(C)cc1`, for which the viability is 105% (inactive). On to `CC(=O)c1cccc(NC(=O)Nc2ccc(C)cc2)c1`, for which the viability was 109% (inactive). As for `COc1ccc(NC(=O)/C(Cl)=C(/Cl)S(=O)Cc2ccc(C)cc2)cn1` (stereo not given), the viability is 1.6% (active). For the molecule `COC(=O)C(NC(C)=O)(Nc1nc2c(s1)CCCC2)C(F)(F)F` (stereo not given), the viability is 103% (inactive). In the case of `COc1ccc(-c2nc3ccccc3n2CCC(C)C)cc1OC` it was 99.3% (inactive); in that of `CCOc1cc(N2CCOCC2)c(OCC)cc1NC(=O)COc1cccc2cccnc12`, 31% (active). On to `CCOC(=O)N1CCN(C(=O)c2n[nH]c(=O)c3ccccc23)CC1`, for which the viability is 97.5% (inactive).

`CCCn1c(=O)c2ccccc2n2c(SCC(=O)/C(C#N)=C(\C)N)nnc12`: the viability was 93.4% (inactive). The same measure for `Cc1nc(SCC(=O)Nc2cc(C)on2)c2c3c(sc2n1)CCCC3`: 94.8% (inactive). For `O=C(c1cc2sccc2n1Cc1ccc(F)cc1)N1CCc2ccccc21`, the viability is 95.6% (inactive).

`COC(=O)c1cc2nc(-c3ccccc3)cc(C(F)(F)F)n2n1`: the viability was 97.7% (inactive).

On to `COC(=O)c1ccccc1Sc1c(/C=N/OCc2ccc(Cl)cc2)c(C(F)(F)F)nn1C`, for which the viability is 92.7% (inactive). `O=C(CN1CCCCCC1)N1c2ccccc2Sc2ccc(C(F)(F)F)cc21`: the viability is 96% (inactive). Consider `CC1=C(C(=O)Nc2ccccc2)C(c2ccco2)C(C#N)=C(SCC(N)=O)N1` (stereo not given), for which the viability is 88.2% (inactive). On to `COC(=O)c1cccc(-n2[nH]nnc2=S)c1`, for which the viability was 102% (inactive). For the molecule `CCc1ccc(NC(=O)CN2C(=O)CSC2=O)cc1`, the viability was 100% (inactive). Turning to `N#CC1=C(N)Oc2c(sc3ccccc23)C1c1ccco1` (stereo not given), the viability is 20.2% (active). As to `O=C(NCCN1CCOCC1)c1c(F)c(F)c(F)c(F)c1F`, the viability is 97.6% (inactive). The same measure for `CCn1c(=O)c(=O)n(CC)c2cc(S(=O)(=O)N3CCc4ccccc43)ccc21`: 70.5% (inactive); for `CCOc1cccc(-n2nnnc2-c2ccc(OC)cc2)c1`: 47.7% (active); for `CCOC(=O)c1nnn(-c2nonc2-n2cccc2)c1CN1CCC(C(=O)OCC)CC1`: 95% (inactive).

In the case of `Cc1ccc(Nc2nnc(SCc3ccccc3)s2)cc1`, the viability was 102% (inactive).

Take `Clc1cccc(N=C2NN=C(c3ccc4c(c3)OCCO4)CS2)c1`: the viability was 101% (inactive).

Regarding `COc1ccccc1Nc1nc(N)nc(CN(C)C2CCCCC2)n1`, the viability was 94.3% (inactive). Turning to `Cc1cc(C)cc(N(CC(=O)N2CC=C(c3ccccc3)CC2)S(=O)(=O)c2c(C)noc2C)c1`, the viability was 95.6% (inactive). For `Cc1cccc(NC(=O)Nc2cccc(Oc3c(F)c(F)c(F)c(F)c3F)c2)c1`, the viability is 49.6% (active).

As to `Cc1ccc(CN(C(=O)c2sc3ccccc3c2Cl)C2CCS(=O)(=O)C2)cc1` (stereo not given), the viability is 89.4% (inactive).

For `CCOc1ccc(S(=O)(=O)Nc2ccc(S(=O)(=O)Nc3cc(OC)ccc3OC)cc2)cc1`, the viability was 105% (inactive). For the molecule `CC(=O)Oc1cc2c(C(=O)NCCN3CCOCC3)c(C)oc2c2ccccc12`, the viability was 8.08% (active). On to `Nc1nonc1-c1nc2ccccc2n1CCC(=O)O`, for which the viability is 104% (inactive).
